Assay results reported in ChEMBL document CHEMBL2202986, “Guaianolide sesquiterpene lactones, a source to discover agents that selectively inhibit acute myelogenous leukemia stem and progenitor cells” (J Med Chem, 2012).

Columns and labels:
[1] = Toxicity in po dosed BALB/c mouse administered as single dose; assay type: organism-based; conditions: in vivo
Outline: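 Oral gavage of aqueous solution at a single dose of 1000 mg/kg. Untreated and water-vehicle mice served as controls; 16 mice in total (8 male/8 female). Mice were sacrificed 1 week after dosing. Heart, liver, spleen, lung and kidney were formalin-fixed, paraffin-embedded, sectioned at 3 μm, H&E-stained, and examined for gross morphology.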

Mus musculus [2] = assay: Toxicity in BALB/c mouse assessed as pathological changes in kidney at 1000 mg/kg, po administered as single dose by hematoxylin-eosin staining method; assay type: organism-based; design: dose 1000 mg/kg, route oral; conditions: in vivo
Outline: (§1)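 BALB/c mice (16 in total, 8 male/8 female) were given aqueous DMAMCL by gavage as a single 1000 mg/kg dose or 500 mg/kg daily for seven doses. Water-only and untreated mice served as controls. One week later, tissues were fixed in 10% neutral-buffered formalin, embedded in paraffin, cut into 3 μm sections, stained with H&E and examined microscopically.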

Mus musculus [3] = assay: Toxicity in BALB/c mouse assessed as pathological changes in spleen at 1000 mg/kg, po administered as single dose by hematoxylin-eosin staining method; assay type: organism-based; design: dose 1000 mg/kg, route oral; conditions: in vivo
Outline: (§2)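 BALB/c mice, 16 in total (8 male, 8 female). DMAMCL was given by gavage as an aqueous solution, either 1000 mg/kg once or 500 mg/kg every day for seven doses. Controls were untreated and water-vehicle mice. Mice were killed 1 week after dosing. Heart, liver, spleen, lung and kidney were fixed in 10% neutral-buffered formalin, paraffin-embedded, cut into 3 μm sections, H&E-stained and examined microscopically for gross morphology.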

Mus musculus [4] = assay: Toxicity in BALB/c mouse assessed as pathological changes in liver at 1000 mg/kg, po administered as single dose by hematoxylin-eosin staining method; assay type: organism-based; design: dose 1000 mg/kg, route oral; conditions: in vivo; outline: as §2
Mus musculus [5] = assay: Toxicity in BALB/c mouse assessed as pathological changes in heart at 1000 mg/kg, po administered as single dose by hematoxylin-eosin staining method; assay type: organism-based; design: dose 1000 mg/kg, route oral; conditions: in vivo; outline: as §1
[6] = Antitumor activity against mixed-lineage human leukemia cells xenografted in NOD/SCID mouse assessed as inhibition of cancer cell engrafting at 100 mg/kg, po qd administered every other day total of seven doses starting from 8 weeks post grafting measured on day 35; assay type: functional
[7] = Antitumor activity against human leukemia stem/progenitor cells xenografted in NOD/SCID mouse assessed as reduction of CD45+CD33+ cells in bone marrow at 100 mg/kg, po qd administered every other day total of seven doses starting from 8 weeks post grafting measured on day 85; assay type: functional; design: scale not given: the % may be the effect or the level left
Outline: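 NOD/SCID mice, sublethally irradiated (280cGay), received primary AML M5 patient cells via tail vein in PBS 6−10 h later. From 8 weeks after engraftment, aqueous drug was given orally every other day for seven doses. Surviving mice were sacrificed on day 85 post-inoculation, and human CD45⁺CD33⁺ cells in bone marrow were measured by flow cytometry.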

[8] = Antitumor activity against human leukemia stem/progenitor cells xenografted in NOD/SCID mouse assessed as survival time at 100 mg/kg, po qd administered every other day total of seven doses starting from 8 weeks post grafting (reference value: 43 days); assay type: functional
Outline: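 NOD/SCID mice were sublethally irradiated (280cGay), then 6−10 h later given primary AML M5 patient cells via tail vein in PBS. From 8 weeks postinoculation, aqueous solution was given orally at 100 mg/kg every other day for seven doses. Survival was followed, Kaplan−Meier, n = 6 per treated group and n = 7 untreated controls. Survivors at day 85 had bone marrow analysed for human CD45⁺CD33⁺ cells.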

[9] = Volume of distribution in mouse at 100 mg/kg, iv; assay type: ADME, organism-based; design: dose 100 mg/kg, route intravenous; conditions: in vivo
Outline: (§3)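 Male Kunming mice (20 2 g) were fasted 12 h with water available. An aqueous solution was dosed po (150 mg/kg) or iv (100 mg/kg), n = 5 per route. Blood was drawn from the orbital veins at set times to measure DMAMCL and released MCL. Parameters come from a noncompartmental model and are given as mean with SD.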

[10] = Cmax in mouse at 100 mg/kg, iv; assay type: ADME, organism-based; design: dose 100 mg/kg, route intravenous; conditions: in vivo
Outline: (§4)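 Male Kunming mice (20 2 g), fasted 12 h before dosing with water available, given DMAMCL as an aqueous solution iv (n = 5). Blood was drawn from the orbital veins at set times. DMAMCL and MCL in plasma were measured, and parameters were derived by a noncompartmental model.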

[11] = Total clearance in mouse at 100 mg/kg, iv; assay type: ADME, organism-based; design: dose 100 mg/kg, route intravenous; conditions: in vivo; outline: as §4
[12] = Half life in mouse at 100 mg/kg, iv; assay type: ADME, organism-based; design: dose 100 mg/kg, route intravenous; conditions: in vivo; outline: as §4
[13] = AUC (0 to infinity) in mouse at 100 mg/kg, iv; assay type: ADME, organism-based; design: time infinity, dose 100 mg/kg, route intravenous; conditions: plasma; outline: as §4
[14] = AUC (0 to t) in mouse at 100 mg/kg, iv; assay type: ADME, organism-based; design: dose 100 mg/kg, route intravenous; conditions: plasma; outline: as §4
[15] = Cmax in mouse at 150 mg/kg, po; assay type: ADME, organism-based; design: dose 150 mg/kg, route oral; conditions: in vivo
Outline: (§5)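 Male Kunming mice (20 2 g), fasted 12 h before dosing with water available, given DMAMCL as an aqueous solution po (n = 5). Blood was drawn from the orbital veins at set times. Plasma DMAMCL and MCL were followed, and parameters came from noncompartmental analysis.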

Mus musculus [16] = assay: Volume of distribution in mouse at 150 mg/kg, po; assay type: ADME, organism-based; design: dose 150 mg/kg, route oral; conditions: in vivo; outline: as §3
[17] = Total clearance in mouse at 150 mg/kg, po; assay type: ADME, organism-based; design: dose 150 mg/kg, route oral; conditions: in vivo; outline: as §5
[18] = AUC (0 to infinity) in mouse at 150 mg/kg, po; assay type: ADME, organism-based; design: dose 150 mg/kg, route oral, time infinity; conditions: plasma; outline: as §5
[19] = Drug degradation in HEPES buffer at pH 7.4 assessed as release of MCL; assay type: physicochemical
Outline: (§6)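 A 20 μL aliquot of prodrug solution was added to 980 μL HEPES buffer (pH 7.4, or below 5.0) and incubated at 37 °C. Samples were withdrawn over time, and prodrug and released parent were quantified by HPLC (mean, SD, n = 4).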

[20] = Cytotoxicity against human HL60/A cells after 18 hrs by annexin-V labeling-based flow cytometry; assay type: functional, cell-based
HL-60 = assay: Cytotoxicity against human HL60 cells after 18 hrs by annexin-V labeling-based flow cytometry; assay type: functional, cell-based; conditions: HL-60, 18 h
Plasma = assay: Drug metabolism in mouse plasma assessed as release of MCL; assay type: ADME, cell-free
Outline: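 A 20 μL aliquot of prodrug solution was added to 980 μL blank mouse plasma and incubated at 37 °C. Prodrug and released parent drug concentrations were measured over time by HPLC (mean, SD, n = 4).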

[21] = Drug degradation in HEPES buffer at pH 7.4 assessed as release of MCL up to 8 hrs; assay type: physicochemical; conditions: pH 7.4, 8 h; outline: as §6
[22] = Cytotoxicity against human leukemia cells assessed as cell viability at 10 uM after 18 hrs by annexin-V labeling-based flow cytometry
Mus musculus [23] = assay: Toxicity in BALB/c mouse assessed as pathological changes in lung at 500 mg/kg, po administered every day for 7 days by hematoxylin-eosin staining method; conditions: in vivo, 168 h
Mus musculus [24] = assay: Toxicity in BALB/c mouse assessed as pathological changes in heart at 500 mg/kg, po administered every day for 7 days by hematoxylin-eosin staining method; conditions: in vivo, 168 h
Mus musculus [25] = assay: Toxicity in BALB/c mouse assessed as pathological changes in spleen at 500 mg/kg, po administered every day for 7 days by hematoxylin-eosin staining method; conditions: in vivo, 168 h

For `CC1=C2CC[C@@](C)(O)[C@@H]2[C@H]2OC(=O)[C@@H](CN(C)C)[C@@H]2CC1.Cl` [DIMETHYLAMINOMICHELIOLIDE HYDROCHLORIDE], the MTD [1] was 1000 mg/kg, the Activity (Mus musculus [2]) was “Non-toxic” and the Activity (Mus musculus [3]) was “Non-toxic”. For the same compound, the Activity (Mus musculus [4]) was “Non-toxic”, the Activity (Mus musculus [5]) was “Non-toxic” and the inhibition in vivo at 100 mg/kg [6] was 98.6%. For the same compound, the Activity [7] was 0.005%, the Survival [8] was 63 days and the Vd [9] was 88.2 L/kg. It also gave a Cmax [10] of 92.9 µg/mL, a clearance [11] of 37.7 mL/min/kg and a half-life [12] of 18.9 h. It also gave an AUC(0-inf) [13] of 44800 ng·h/mL, an AUC(0-t) [14] of 43900 ng·h/mL and a Cmax [15] of 19 µg/mL. It also gave a Vd (Mus musculus [16]) of 47.38 L/kg, a CL/F [17] of 51.3 mL/min/kg and an AUC(0-inf) [18] of 50300 ng·h/mL. The Drug degradation [19] was “Active”, the IC50 [20] was 21.5 µM and the IC50 (HL-60) was 17.2 µM. For the same compound, the Drug metabolism (Plasma) was “Active”, the Drug degradation [21] was “Active” and the viability at 10 µM [22] was 64.9%. For the same compound, the Activity (Mus musculus [23]) was “Non-toxic”, the Activity (Mus musculus [24]) was “Non-toxic” and the Activity (Mus musculus [25]) was “Non-toxic”.
